PubChem BioAssay AID493227 (Broad Institute, 2011)
Where “and” joins values, the source holds several entries; their conditions need not be identical. Identical values can stand only once. Calls of active or inactive are those of the source.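 Rule for the calls: active = fitted curve reaches 40% activation at a dose no higher than the top dose validly tested; inconclusive = flat curve between 30 and 70% activation, or poor fit; inactive = the rest, including signal moving against the expected rise.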

System: not listed separately
Test: HRE-luciferase activation in U2OS cells, dose response, cell-based, luminescence, U2OS HRE-luc, dry powder, set 8 (AID 493227)
Conditions: U2OS HRE-luciferase reporter, luminescence, HIF activation; at 38 µM (top of the series)
How it was run: (§1)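 incubation = 24 h plating, 24 h compound treatment | assay system = U2OS 3×HRE-luciferase reporter cells | quantity = 6,000 cells/well | medium = phenol red-free DMEM, 10% FBS | technique = Steady-Glo luminescence | compound = 8 concentrations, 3-fold dilution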

Row | Compound | activation
1 | O=C(Nc1nnc(-c2ccccc2)s1)c1cc(-c2ccccc2)on1 | 6.25% (inactive)
2 | O=C(c1cc(-c2ccccc2)on1)N1CCc2cccnc21 | -1.93% (inactive)
3 | O=C(Nc1nc2ccccc2s1)c1cc(-c2ccccc2)on1 | 9.05% (inactive)
4 | Cc1ccc(CNC(=O)c2cc(-c3ccccc3)on2)cc1 | -27% (inactive)
5 | Oc1ccc(CN2CCc3ccccc3C2)c2cccnc12 | 99.2% (inactive)
6 | O=C(Nc1ccc2ccccc2n1)c1cc(-c2ccccc2)on1 | -20.3% (inactive)
7 | O=C(Nc1nc(-c2ccccc2)cs1)c1cc(-c2ccccc2)on1 | -11.1% (inactive)
8 | CN1CCN(C(=O)c2cc(-c3ccccc3)on2)CC1 | -33.9% (inactive)
9 | O=C(NCC1CCCCC1)c1cc(-c2ccccc2)on1 | 15.7% (inactive)
10 | Cc1ccc(NC(=O)c2cc(-c3ccccc3)on2)cn1 | -3.16% (inactive)
11 | Cn1c(NC(=O)c2cc(-c3ccccc3)on2)nc2ccccc21 | 5.66% (inactive)
12 | O=C(NC1CCc2ccccc2C1)c1cc(-c2ccccc2)on1 (stereo not drawn) | -11.6% (inactive)
13 | O=C(c1cc(-c2ccccc2)on1)N1CCN(c2ccncc2)CC1 | -11.8% (inactive)
14 | O=C(Nc1cnc2ccccc2c1)c1cc(-c2ccccc2)on1 | 22.1% (inactive)
15 | Cn1c(-c2ccccc2)cnc1NC(=O)c1cc(-c2ccccc2)on1 | 8.45% (inactive)
16 | c1ccc(-c2nnc(-c3ccccn3)nc2N2CCC(C3CCCCC3)C2)cc1 (stereo not drawn) | 2190% (inactive)
17 | O=C(c1cc(-c2ccccc2)on1)N1CCC(CO)CC1 | -18% (inactive)
18 | Cc1ccccc1CNC(=O)c1cc(-c2ccccc2)on1 | 17.1% (inactive)
19 | O=C(c1cc(-c2ccccc2)on1)N1CCC(N2CCOCC2)CC1 | -9.31% (inactive)
20 | O=C(Nc1ncc(-c2ccccc2)o1)c1cc(-c2ccccc2)on1 | -20.6% (inactive)
21 | O=C(c1cc(-c2ccccc2)on1)N1CCC(N2CCCC2)CC1 | -2.94% (inactive)
22 | O=C(Nc1cn2ccccc2n1)c1cc(-c2ccccc2)on1 | -5.39% (inactive)
23 | O=C(Nc1ncc2ccccc2n1)c1cc(-c2ccccc2)on1 | 8.54% (inactive)

System: U2OS HRE-luciferase reporter, luminescence, HIF activation
Test: as above
Conditions: not given
How it was run: as §1

Row | Compound | AC40
24 | c1ccc(CCNc2nc(-c3ccccn3)nnc2-c2ccccc2)cc1 | 1.35 µM
25 | C[C@H](Nc1nc(-c2ccccn2)nnc1-c1ccccc1)C1CCCCC1 | 1.16 µM
26 | CN(C)CCNC(=O)c1cc(-c2ccccc2)on1 | > 38 µM (inactive)
27 | COc1ccccc1N1CCN(Cc2ccc(O)c3ncccc23)CC1 | 11.8 µM
28 | CCCCNC(=O)c1cc(-c2ccccc2)on1 | 3.17 µM
29 | Cc1cccc(CNc2nc(-c3ccccn3)nnc2-c2ccccc2)c1 | 2.09 µM
30 | c1ccc(-c2nnc(-c3ccccn3)nc2NCCc2ccccn2)cc1 | 3.14 µM
31 | Cc1cccc(Nc2nc(-c3ccccn3)nnc2-c2ccccc2)n1 | 1.89 µM
32 | Cc1ccc(CNc2nc(-c3ccccn3)nnc2-c2ccccc2)cc1C | 0.364 µM
33 | Oc1ccc(CN2CCC(Cc3ccccc3)CC2)c2cccnc12 | 11.1 µM
34 | Clc1cccc(CNc2nc(-c3ccccn3)nnc2-c2ccccc2)c1 | 0.826 µM
35 | c1ccc(-c2csc(Nc3nc(-c4ccccn4)nnc3-c3ccccc3)n2)cc1 | 13.9 µM
36 | O=C(NCC1CC1)c1cc(-c2ccccc2)on1 | 1.5 µM
37 | Oc1ccc(CN2CCc3ccccc3C2)c2cccnc12 | 2.32 µM
38 | c1ccc(-c2nnc(-c3ccccn3)nc2NCCN2CCOCC2)cc1 | 1.96 µM
39 | Oc1ccc(CNC2CCc3ccccc32)c2cccnc12 (stereo not drawn) | 13.9 µM
40 | COc1cccc(CNc2nc(-c3ccccn3)nnc2-c2ccccc2)c1 | 1.31 µM
41 | CC(Nc1nc(-c2ccccn2)nnc1-c1ccccc1)c1ccccc1 (stereo not drawn) | 0.875 µM
42 | Cc1ccccc1CNc1nc(-c2ccccn2)nnc1-c1ccccc1 | 2.08 µM
43 | O=C(NCCN1CCCCC1)c1cc(-c2ccccc2)on1 | > 38 µM (inactive)
44 | CC(C)(C)OC(=O)N1CCN(Cc2ccc(O)c3ncccc23)CC1 | > 38 µM (inactive)
45 | O=C(NCCCCO)c1cc(-c2ccccc2)on1 | 1.65 µM

Row | Compound | AC40
46 | c1ccc(-c2nnc(Nc3nc(-c4ccccn4)nnc3-c3ccccc3)s2)cc1 | 0.582 µM
47 | O=C(NCCCO)c1cc(-c2ccccc2)on1 | 5.37 µM
48 | C[C@@H](Nc1nc(-c2ccccn2)nnc1-c1ccccc1)C1CCCCC1 | 1.88 µM
49 | c1ccc(-c2nnc(-c3ccccn3)nc2NCC2CCOCC2)cc1 | 5.01 µM
50 | O=C(NCCCN1CCOCC1)c1cc(-c2ccccc2)on1 | 7.62 µM
51 | c1ccc(-c2nnc(-c3ccccn3)nc2NCc2ccccn2)cc1 | 8.01 µM
52 | c1ccc(-c2nnc(-c3ccccn3)nc2NCC2CC2)cc1 | 2.77 µM
53 | Cn1c(-c2ccccc2)cnc1Nc1nc(-c2ccccn2)nnc1-c1ccccc1 | 4.17 µM
54 | Cc1ccc(Nc2nc(-c3ccccn3)nnc2-c2ccccc2)cn1 | 3.28 µM
55 | c1ccc(CNc2nc(-c3ccccn3)nnc2-c2ccccc2)cc1 | 3.22 µM
56 | Cc1cccc(CNC(=O)c2cc(-c3ccccc3)on2)c1 | > 38 µM (inactive)
57 | CC(C)(C)CCNc1nc(-c2ccccn2)nnc1-c1ccccc1 | 1.41 µM and 0.785 µM
58 | c1ccc(-c2ccc(CNc3nc(-c4ccccn4)nnc3-c3ccccc3)cc2)cc1 | 0.379 µM
59 | O=C(NCCN1CCOCC1)c1cc(-c2ccccc2)on1 | 8.1 µM
60 | OCC1CCN(Cc2ccc(O)c3ncccc23)CC1 | 15.9 µM
61 | N#CC1(c2ccccc2)CCN(Cc2ccc(O)c3ncccc23)CC1 | 14.5 µM
62 | OCC1CCN(c2nc(-c3ccccn3)nnc2-c2ccccc2)CC1 | 12.1 µM
63 | CN(C)c1nc(-c2ccccn2)nnc1-c1ccccc1 | 6.62 µM
64 | COc1ccc(CNc2nc(-c3ccccn3)nnc2-c2ccccc2)cc1 | 0.782 µM
65 | c1ccc(-c2nnc(-c3ccccn3)nc2NCC2CCCCC2)cc1 | 1.28 µM
66 | OCCCNc1nc(-c2ccccn2)nnc1-c1ccccc1 | 7.76 µM
67 | c1ccc(-c2nnc(-c3ccccn3)nc2NCCCN2CCOCC2)cc1 | 3.61 µM

Row | Compound | AC40
68 | c1ccc(-c2nnc(-c3ccccn3)nc2Nc2cnc3ccccc3n2)cc1 | 3.83 µM
69 | CN1CCN(c2nc(-c3ccccn3)nnc2-c2ccccc2)CC1 | 3.01 µM
70 | Oc1ccc(CNC2Cc3ccccc3C2)c2cccnc12 | 8.12 µM
71 | CC1CN(Cc2ccc(O)c3ncccc23)CC(C)O1 (stereo not drawn) | 36.6 µM
72 | c1ccc(-c2nnc(-c3ccccn3)nc2N2CCN(c3ccncc3)CC2)cc1 | 2.35 µM
73 | c1ccc(-c2nnc(-c3ccccn3)nc2Nc2nc3ccccc3s2)cc1 | 2.87 µM
74 | Oc1ccc(CN2CCC3CCCCC3C2)c2cccnc12 (stereo not drawn) | 4.8 µM
75 | c1ccc(-c2cccc(CNc3nc(-c4ccccn4)nnc3-c3ccccc3)c2)cc1 | 0.06 µM
76 | c1ccc(-c2nnc(-c3ccccn3)nc2N2CCC(c3ccccc3)C2)cc1 (stereo not drawn) | 0.509 µM
77 | CC(C)(C)c1ccc(CNc2nc(-c3ccccn3)nnc2-c2ccccc2)cc1 | 0.393 µM
78 | O=C(NCCCn1ccnc1)c1cc(-c2ccccc2)on1 | 4.16 µM
79 | Cc1cccc(NC(=O)c2cc(-c3ccccc3)on2)n1 | > 38 µM (inactive)
80 | c1ccc(-c2nnc(-c3ccccn3)nc2NCc2cccnc2)cc1 | 3.73 µM
81 | O=C(NCc1ccccc1)c1cc(-c2ccccc2)on1 | > 38 µM (inactive)
82 | c1ccc(-c2cnc(Nc3nc(-c4ccccn4)nnc3-c3ccccc3)s2)cc1 | 10.7 µM
83 | Cc1ccc(CNc2nc(-c3ccccn3)nnc2-c2ccccc2)cc1 | 1.28 µM
84 | C=CCNc1nc(-c2ccccn2)nnc1-c1ccccc1 | 1.3 µM
85 | CC(C)(C)CCNC(=O)c1cc(-c2ccccc2)on1 | 5.03 µM
86 | c1ccc(-c2nnc(-c3ccccn3)nc2N2CCC(N3CCOCC3)CC2)cc1 | 2.18 µM
87 | O=C(NC1Cc2ccccc2C1)c1cc(-c2ccccc2)on1 | > 38 µM (inactive)
88 | C[C@@H](Nc1nc(-c2ccccn2)nnc1-c1ccccc1)c1ccccc1 | 1.61 µM
